{
  "source": "paper PMC10013843",
  "about": "(Molecular psychiatry, 2022)",
  "key": {"[1]": {"target": "kappa-opioid receptors, KOR (Rattus norvegicus, UniProt P34975)", "assay": "[^3H]U69,593 competition binding, rat brain membranes"}, "[2]": {"target": "delta-opioid receptor (DOR; OPRD1) (Homo sapiens, UniProt P41143)", "assay": "cAMP BRET", "assay_type": "cell-based", "conditions": "HEK-293 cells, up to a concentration of 1 mM", "procedure,_shortened": "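HEK-293 cells (DMEM, 10% FBS, 37°C/5% CO2) were PEI-transfected with 5 μg untagged MOR, KOR or DOR plus 5 μg CAMYEL cAMP biosensor and used 48 h later. Cells were suspended in DPBS with 100 μM metabisulfite and 5.5 mM glucose and kept 45 min in the dark. Forskolin (10 μM) was added for 5 min, then coelenterazine H (5 μM) for 5 min, then compound. BRET (535/475 nm) was read 5 min later, forskolin-only background subtracted, and expressed as % of each receptor's maximum. Triplicates; 3–6 experiments for EC50/Emax.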"}, "[3]": {"system": ">80 receptor and enzymatic binding sites", "assay": "Receptor and enzyme competitive screen", "conditions": "100 nM", "procedure,_shortened": "(§1)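 In an outsourced panel, membranes from stable cell lines expressing each receptor or enzyme were incubated with the target's radioligand, with or without test compound at 100 nM or 10 μM. A reference compound ran concurrently, and a specific agonist or antagonist defined nonspecific binding. Bound ligand was collected by vacuum filtration through presoaked glass-fibre filters, washed with ice-cold buffer and counted by scintillation.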"}, "[4]": {"target": "Neurokinin receptor (NK1) (Homo sapiens, UniProt P25103)", "assay": "Receptor and enzyme competitive screen", "assay_type": "binding", "conditions": "10 μM", "procedure,_shortened": "as §1"}, "mGluR2": {"target": "mGluR2 (Homo sapiens, UniProt Q14416)", "assay": "[^3H]LY341495 competition binding, recombinant receptor membranes", "conditions": "membranes expressing human recombinant mGluR2"}, "mGluR3": {"target": "mGluR3 (Homo sapiens, UniProt Q14832)", "assay": "[^3H]LY341495 competition binding, recombinant receptor membranes", "conditions": "membranes expressing human recombinant mGluR3"}, "mGluR2/3": {"system": "mGluR2/3", "assay": "mGluR functional assay", "assay_type": "biochemical"}, "mGluR5": {"target": "mGluR5 (Homo sapiens, UniProt P41594)", "assay": "mGluR functional assay", "assay_type": "biochemical"}, "mGluR8": {"target": "mGluR8 (Homo sapiens, UniProt O00222)", "assay": "mGluR functional assay", "assay_type": "biochemical"}, "sigma-1 receptors": {"target": "sigma-1 receptors (Rattus norvegicus, UniProt Q9R0C9)", "assay": "[^3H]-pentazocine competition binding, rat brain membranes"}, "[5]": {"system": "cDNA libraries derived from human adult brain, human lung cancer cells, and human placenta", "assay": "Yeast 3-hybrid screen, human cDNA libraries", "conditions": "lung cancer cell and placenta libraries"}, "[6]": {"target": "glucocorticoid receptor (GR) (Homo sapiens, UniProt P04150)", "assay": "Screening and target deconvolution experiments", "assay_type": "binding"}, "[^14C]-": {"assay": "[^14C]-", "assay_type": "in vivo, rat", "conditions": "for % of the total radioactivity exposure through 72 hours: plasma; for plasma exposure AUC 0–72h: [^14C]-(2R,6R)-HNK 10 mg/kg i.v.", "procedure,_shortened": "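Male and female rats received a single bolus IV dose of 14C-labelled test compound (10 mg/kg). Blood and plasma radioactivity was followed from 15 min to 120 h in males and to 72 h in females. […] Whole-body autoradiograms were taken at 30 min and 4 h.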"}, "mice": {"system": "mice", "assay": "Conditioned place preference", "assay_type": "in vivo, mouse", "conditions": "male mice", "procedure,_shortened": "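Male C57BL/6J mice (20–25 g, n = 8/group) received saline or test compound (10, 30 or 65 mg/kg IP) before 15-min confinement to one side of a two-sided chamber (clear/white vs checkered/black). Vehicle was given before the opposite side on alternate days, counterbalanced across 6 conditioning days. A 20-min free-exploration pre-test came first, within 8 daily sessions. Infrared beams tracked time per side and distance travelled.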"}, "rats [7]": {"system": "rats", "assay": "Intravenous self-administration", "assay_type": "in vivo, rat", "procedure,_shortened": "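Male rats had jugular catheters placed under isoflurane and recovered 6–8 days. They were food-restricted (18–20 g/day) on a reverse 12-h cycle. For training (n = 14), rats self-administered test compound at 0.5 mg/kg/infusion IV, FR1 with 20-s timeout, for 16 days. For dose-response (n = 8/condition), unit doses of 0.125, 0.25, 0.5 or 1.0 mg/kg/infusion were given in randomized sequence, 1 h/day for 8 days. Read-out was infusions earned.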"}, "rats [8]": {"system": "rats", "assay": "Heroin self-administration and substitution", "assay_type": "in vivo, rat", "conditions": "0.5 mg/kg/inf IV"}, "rats [9]": {"system": "rats", "conditions": "i.v. doses up to 160 mg/kg; cited from earlier work"}},
  "data": [
    {"compound": "N[C@@]1(c2ccccc2Cl)CCC[C@@H](O)C1=O", "note": "[(2R,6R)-HNK, (2R,6R)-hydroxynorketamine]", "values": [
      {"measurement": "binding to opioid receptors (KOR)", "setting": "[1]; concentrations up to 100 μM", "result": "does not bind"},
      {"measurement": "KOR binding, displacement of [^3H]U69,593", "setting": "[1]; rat brain membranes", "result": "failed to displace"},
      {"measurement": "cAMP response (inhibition of cAMP accumulation)", "setting": "[2]", "result": "did not induce any cAMP response"},
      {"measurement": "hits in competitive screen", "setting": "[3]", "result": "No hits"},
      {"measurement": "binding of Substance P to NK1 in screen", "setting": "[4]", "result": "increases binding of Substance P"},
      {"measurement": "displacement of [^3H]LY341475", "setting": "mGluR2", "result": "failed to displace"},
      {"measurement": "displacement of [^3H]LY341475", "setting": "mGluR3", "result": "failed to displace"},
      {"measurement": "functional responses at mGluR2/3", "setting": "mGluR2/3", "result": "did not affect"},
      {"measurement": "effect in functional assay at mGluR5", "setting": "mGluR5", "result": "no effects"},
      {"measurement": "effect in functional assay at mGluR8", "setting": "mGluR8", "result": "no effects"},
      {"measurement": "binding to sigma receptors ([^3H]-pentazocine)", "setting": "sigma-1 receptors", "result": "did not bind"},
      {"measurement": "high-confidence (2R,6R)-HNK-protein interactions", "setting": "[5]", "result": "did not identify any positive high-confidence (2R,6R)-HNK-protein interactions"},
      {"measurement": "interaction with GR", "setting": "[6]", "result": "failed to interact"},
      {"measurement": "% of the total radioactivity exposure through 72 hours", "setting": "[^14C]-; female rats", "result": 26.7, "unit": "%"},
      {"measurement": "plasma exposure AUC 0–72h", "setting": "[^14C]-; female rats", "result": 7090, "unit": "ng eq·h/g"},
      {"measurement": "% of the total radioactivity exposure through 72 hours", "setting": "[^14C]-; male rats", "result": 21.6, "unit": "%"},
      {"measurement": "plasma exposure AUC 0–72h", "setting": "[^14C]-; male rats", "result": 5330, "unit": "ng eq·h/g"},
      {"measurement": "locomotor activity, repeated administration", "setting": "mice; 10, 30, 65 mg/kg IP, CPP conditioning sessions", "result": "did not produce any changes in locomotor activity"},
      {"measurement": "conditioned place preference", "setting": "mice; repeated 10, 30, 65 mg/kg IP", "result": "did not induce CPP"},
      {"measurement": "locomotor sensitization", "setting": "mice; repeated administration", "result": "did not induce sensitization"},
      {"measurement": "self-administration training", "setting": "rats [7]; male rats, 0.5 mg/kg/inf IV, FR1, 20-s timeout, 16 days", "result": "not a reliable reinforcer"},
      {"measurement": "self-administration dose-response", "setting": "rats [7]; rats, unit doses 0.125, 0.25, or 1 mg/kg/inf", "result": "did not respond"},
      {"measurement": "pressing on first session after heroin substitution", "setting": "rats [8]", "result": "pressed significantly more"},
      {"measurement": "self-administration on successive sessions after heroin substitution", "setting": "rats [8]", "result": "rapid extinction of self-administration"},
      {"measurement": "NMDAR-associated neurotoxicity", "setting": "rats [9]", "result": "does not produce NMDAR-associated neurotoxicity"}
    ]}
  ]
}
